Assay outcomes (PubChem BioAssay)
Shown are actives, neighbours in structure and some others; about 2.2% of the full set was active somewhere.
DNMT1 inh: human DNMT1 methyltransferase inhibitors, primary screen, biochemical, molecular beacon, fluorescence, HinP1I cleavage, uHTS | 360,000 compounds, 0.83% hits | DNA (cytosine-5)-methyltransferase 1 (Homo sapiens), P26358 | inhibition (reported as % activation of signal), % at 10 µM; in the data active = inhibition above about 50%
GRK2 aptamer HTS: compounds blocking aptamer binding on GRK2 – biochemical, human GRK2, bead flow cytometry, HTS, primary screen. FAM-aptamer displacement from GRK2. inhibition of aptamer binding, % at 10 µM. AID 488847, 2010. 330,000 compounds, 0.59% hits;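 active = inhibition of aptamer binding above 40%, roughly 3 SD of noise, on plates passing a quality check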;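 also: median bead fluorescence of bound FAM aptamer so fluorescent compounds give negative values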
STEP inh: STEP phosphatase inhibitors, primary screen, biochemical, fluorescence intensity, uHTS; Tyrosine-protein phosphatase non-receptor type 5 (Homo sapiens), P54829; inhibition, % at 20 µM; 360,000 compounds, 0.25% hits; recombinant STEP, OMFP fluorogenic substrate;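 active = inhibition at 20 µM, scaled per plate between control wells, above about 37%, limit read from the data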;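 also: 0% = DMSO with enzyme and substrate and 100% = substrate only without enzyme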
Target sequence (P54829 whole entry, looked up): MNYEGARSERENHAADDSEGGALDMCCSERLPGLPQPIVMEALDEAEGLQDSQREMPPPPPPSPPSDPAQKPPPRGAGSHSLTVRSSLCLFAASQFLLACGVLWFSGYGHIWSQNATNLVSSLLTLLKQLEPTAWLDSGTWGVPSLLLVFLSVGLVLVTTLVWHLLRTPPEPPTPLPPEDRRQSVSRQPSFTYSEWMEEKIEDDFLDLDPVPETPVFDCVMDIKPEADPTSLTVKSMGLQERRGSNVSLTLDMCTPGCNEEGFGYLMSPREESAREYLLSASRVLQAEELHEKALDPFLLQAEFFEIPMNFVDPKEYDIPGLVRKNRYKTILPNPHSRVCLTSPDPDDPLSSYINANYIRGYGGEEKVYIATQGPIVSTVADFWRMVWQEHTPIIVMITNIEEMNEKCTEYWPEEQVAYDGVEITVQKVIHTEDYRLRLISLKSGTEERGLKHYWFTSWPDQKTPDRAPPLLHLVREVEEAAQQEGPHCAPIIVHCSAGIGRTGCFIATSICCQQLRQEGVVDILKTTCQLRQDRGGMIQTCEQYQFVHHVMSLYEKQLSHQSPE
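Material: STEP (striatal-enriched tyrosine phosphatase) enzyme, cell-free | Medium: 50 mM Bis-Tris pH 6.0 with 2.5 mM DTT and 0.005% Tween 20 | Read-out: Percent inhibition scaled to no-enzyme and uninhibited-enzyme controls, plate-pattern corrected | Signal: Fluorescence read at 480 nm ex / 540 nm em | Times: 20 min reaction, room temperature, in the dark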
Scp-1 inhibitor: Scp-1 phosphatase inhibitors, primary screen, biochemical, colorimetric, uHTS; AID 493091, 2011; inhibition, % at 20 µM; 340,000 compounds, 0.88% hits; Carboxy-terminal domain RNA polymerase II polypeptide A small phosphatase 1 (Homo …; Recombinant Scp1, phosphopeptide, malachite green phosphate absorbance;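 active = inhibition above about 50% at 20 µM, limit read from the data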;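 also: plate controls were DMSO wells with enzyme for no effect and wells lacking enzyme for full effect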
Target sequence (Q9GZU7 76-261 limits assumed): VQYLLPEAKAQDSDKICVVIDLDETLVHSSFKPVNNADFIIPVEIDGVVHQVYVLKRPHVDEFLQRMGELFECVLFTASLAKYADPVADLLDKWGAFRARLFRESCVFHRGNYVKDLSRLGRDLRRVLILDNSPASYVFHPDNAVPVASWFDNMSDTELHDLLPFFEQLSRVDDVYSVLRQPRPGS
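Material – SCP-1 phosphatase catalytic domain, residues 76-261 · Buffer or medium – Acidic Tris acetate buffer with magnesium and detergent · Also added – Phospho 17-mer peptide substrate · Compound – single 20 µM dose, 1% DMSO · Times – 45 min room-temperature reaction, 5 min colour, 30 min stabiliser · Technique – Phosphate-binding colour reagent, absorbance read at 630 nm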
SUMO1-SIM PPI: modulators of SUMO1 protein-protein interactions, primary screen, biochemical, uHTS. Small ubiquitin-related modifier 1 (Homo sapiens), P63165. SUMO1 binding to a labelled peptide, TR-FRET, 1 h. inhibition, % at 20 µM. 360,000 compounds, 0.33% hits. AID 602429, 2012; in the data active = inhibition above about 37%
LMPTP inh: LMPTP phosphatase inhibitors, primary screen, biochemical, fluorescence intensity, uHTS; recombinant LMPTP-A, OMFP fluorogenic substrate; inhibition, % at 20 µM; 360,000 compounds, 0.22% hits;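 active = compounds that cut the enzyme signal by at least half of the control window in the single-dose screen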;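 also: plate controls were DMSO wells with enzyme plus substrate for no effect and substrate without enzyme for full effect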
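Buffer or medium: Bis-Tris pH 6.0, DTT, detergent; Assay system: LMPTP-A enzyme; Quantity: 0.625 nM enzyme; Detection: endpoint fluorescence intensity; Times: 50 min dark incubation at room temperature; Controls: substrate-only low control, DMSO enzyme-plus-substrate high control; Doses: single 20 µM dose; Read-out: percent inhibition versus substrate-only and uninhibited controls; Reagent: 400 µM OMFP.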
STEP inh conf: STEP phosphatase inhibitor hit confirmation, biochemical, fluorescence intensity, single concentration; shares compounds with STEP inh; recombinant STEP, OMFP fluorogenic substrate; inhibition, % at 20 µM; 520 compounds, 32% hits; AID 623866, 2012; call rule not given here;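 also: 0% = enzyme with substrate plus DMSO and 100% = substrate without enzyme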
* = called active by the depositor.

Results for O=C(Nc1ccc(Br)cc1)c1ccc2ncsc2c1 ?
DNMT1 inh: -4.7; GRK2 aptamer HTS: 1.0; STEP inh: -2.1; Scp-1 inhibitor: 1.8; SUMO1-SIM PPI: -12.5; LMPTP inh: 1.4

What do the screens show for `O=C(Nc1ccc(OC(F)(F)F)cc1)C1CCCN(S(=O)(=O)c2cccnc2)C1` (stereo not drawn)?
DNMT1 inh: -0.6; GRK2 aptamer HTS: 3.0; STEP inh: 38.7*; Scp-1 inhibitor: -3.3; SUMO1-SIM PPI: 1.4; LMPTP inh: 1.0; STEP inh conf: 2.7

What do the screens show for `CC(OC(=O)c1cccc(S(=O)(=O)Nc2cccc(C(F)(F)F)c2)c1)C(=O)Nc1ccc2c(c1)OCCO2` (stereo not drawn)?
DNMT1 inh: -17.4; GRK2 aptamer HTS: 4.0; STEP inh: 60.7*; Scp-1 inhibitor: -9.6; SUMO1-SIM PPI: 7.4; LMPTP inh: 3.4; STEP inh conf: 18.8

How did N#Cc1ccccc1OCCN1C(=O)c2ccccc2C1=O do in these assays?
DNMT1 inh: 2.0; GRK2 aptamer HTS: 0.0; STEP inh: 0.4; Scp-1 inhibitor: -4.8; SUMO1-SIM PPI: -11.8; LMPTP inh: -0.7

What do the screens show for `c1cc(N2CCCCC2)nc(N2CCCCC2)n1`?
DNMT1 inh: -0.2; STEP inh: -4.5; Scp-1 inhibitor: -12.4; SUMO1-SIM PPI: 2.6; LMPTP inh: -0.9

How did CCOC(=O)[C@]12CCCC=C1N(Cc1ccccc1)C(=O)[C@H](CC(=O)NCc1ccc(C)o1)C2 do in these assays?
SUMO1-SIM PPI: -0.9; LMPTP inh: -0.6

What do the screens show for `CCOc1ccc(CCNC(=O)c2ccc(OCc3c(C)noc3C)cc2)cc1OCC`?
DNMT1 inh: -1.8; GRK2 aptamer HTS: 1.0; STEP inh: -0.5; Scp-1 inhibitor: -6.9; SUMO1-SIM PPI: 2.2; LMPTP inh: -0.9

What do the screens show for `COc1ccc(-c2noc(CCCCC(=O)N3CCN(c4cc(C)ccc4C)CC3)n2)cc1`?
DNMT1 inh: -7.0; GRK2 aptamer HTS: 0.0; STEP inh: 1.0; Scp-1 inhibitor: 9.2; SUMO1-SIM PPI: 2.6; LMPTP inh: 8.2

What do the screens show for `COc1cc(C)c(NC(=S)Nc2cccc(Cl)c2C)cc1OC`?
DNMT1 inh: 3.1; GRK2 aptamer HTS: 18.0; STEP inh: 48.2*; Scp-1 inhibitor: -2.4; SUMO1-SIM PPI: -2.0; LMPTP inh: -1.4; STEP inh conf: 3.1

How did COc1ccc(-c2csc(NC(C)c3nc4cc(C(F)(F)F)ccc4n3CCOCCO)n2)cc1 (stereo not drawn) do in these assays?
DNMT1 inh: -19.2; STEP inh: 43.7*; Scp-1 inhibitor: -1.3; SUMO1-SIM PPI: 0.8; LMPTP inh: 3.0; STEP inh conf: 15.2

What do the screens show for `COc1cccc(-c2cc(C(=O)Nc3nc4ccccc4s3)c3ccccc3n2)c1`?
DNMT1 inh: -7.8; GRK2 aptamer HTS: 3.0; STEP inh: 71.3*; Scp-1 inhibitor: 10.1; SUMO1-SIM PPI: -3.5; LMPTP inh: 2.8; STEP inh conf: 41.4*

What do the screens show for `O=C(O)c1ccccc1C(=O)NCC(O)c1ccccc1` (stereo not drawn)?
DNMT1 inh: -1.2; GRK2 aptamer HTS: 1.0; STEP inh: 91.3*; Scp-1 inhibitor: -13.3; SUMO1-SIM PPI: 6.0; LMPTP inh: -1.4; STEP inh conf: -3.5

How did OCCN=c1cc(-c2ccccc2)oc2ccc(Cl)cc12 do in these assays?
DNMT1 inh: 9.7; GRK2 aptamer HTS: 1.0; STEP inh: -1.8; Scp-1 inhibitor: -6.2; SUMO1-SIM PPI: -14.3; LMPTP inh: -1.3

What do the screens show for `Cc1oc(/N=C/c2ccccc2)c(C#N)c1C`?
DNMT1 inh: 0.0; GRK2 aptamer HTS: 2.0; STEP inh: -2.2; Scp-1 inhibitor: 4.5; SUMO1-SIM PPI: -11.5; LMPTP inh: 0.5

Results for CN1CCN(C(=S)Nc2ccc(S(N)(=O)=O)cc2)CC1 ?
DNMT1 inh: -4.5; GRK2 aptamer HTS: 0.0; STEP inh: 81.3*; Scp-1 inhibitor: -2.2; SUMO1-SIM PPI: 3.8; LMPTP inh: -2.7; STEP inh conf: 38.8*

How did CC(C)(C)c1ccc(-n2ncc3c2CCCC3NC(=O)c2ccco2)cc1 (stereo not drawn) do in these assays?
DNMT1 inh: -9.3; STEP inh: 0.4; SUMO1-SIM PPI: 1.2; LMPTP inh: 1.3

Results for COC(=O)C[C@H]1C=C[C@@H](NC(=O)C2CC2)[C@@H](CO)O1 ?
SUMO1-SIM PPI: 1.7; LMPTP inh: -0.3

Results for CCOc1cc(NC(=O)C2CC2)c(OCC)cc1NC(=O)CCn1nnc2ccccc21 ?
DNMT1 inh: 11.3; GRK2 aptamer HTS: 0.0; STEP inh: 62.8*; Scp-1 inhibitor: 31.9; SUMO1-SIM PPI: -0.7; LMPTP inh: -0.5; STEP inh conf: -9.7

How did COc1ccc(S(=O)(=O)N2CCCCC2c2cc(C(=O)Nc3ccc(F)c(Cl)c3)no2)cc1 (stereo not drawn) do in these assays?
DNMT1 inh: -4.2; STEP inh: 4.4; SUMO1-SIM PPI: -2.1; LMPTP inh: 2.7

What do the screens show for `O=C(Nc1ccc2oc(-c3ccncc3)nc2c1)c1ccc2c(c1)OCO2`?
DNMT1 inh: 32.5; GRK2 aptamer HTS: 8.0; STEP inh: 74.1*; Scp-1 inhibitor: 34.5; SUMO1-SIM PPI: 43.6*; LMPTP inh: 66.9*; STEP inh conf: 2.7

What do the screens show for `COc1ccc(N2C(=O)CSC23C(=O)Nc2ccccc23)cc1OC` (stereo not drawn)?
DNMT1 inh: -3.5; GRK2 aptamer HTS: 0.0; STEP inh: 47.7*; Scp-1 inhibitor: 0.2; SUMO1-SIM PPI: 6.2; LMPTP inh: 2.6; STEP inh conf: 8.4

Results for NS(=O)(=O)c1ccccc1 ?
DNMT1 inh: 1.7; GRK2 aptamer HTS: 3.0; STEP inh: 67.8*; Scp-1 inhibitor: -4.0; SUMO1-SIM PPI: 0.7; LMPTP inh: -2.3; STEP inh conf: 46.9*

Results for CSc1ccccc1NC(=O)CN(C)C(=O)c1cccc(S(=O)(=O)N(C)C)c1 ?
DNMT1 inh: 1.7; GRK2 aptamer HTS: 0.0; STEP inh: 49.4*; Scp-1 inhibitor: 0.6; SUMO1-SIM PPI: -10.2; LMPTP inh: 4.1; STEP inh conf: 7.9

What do the screens show for `CC(=O)c1sc(NC(=O)c2ccc(F)c(F)c2)nc1C`?
DNMT1 inh: 1.4; GRK2 aptamer HTS: 0.0; STEP inh: 57.7*; Scp-1 inhibitor: 44.4; SUMO1-SIM PPI: -10.1; LMPTP inh: 41.9; STEP inh conf: 15.7

Results for C=CCC(NC(=O)N(C)C)(C(=O)OC)C(C)O (stereo not drawn) ?
SUMO1-SIM PPI: -2.6; LMPTP inh: -0.7
